INS promoter act: activators of insulin promoter-driven GFP, primary screen, imaging, TRM-6 cells, eGFP reporter, cell count; plate-scaled: unstimulated 0, stimulated control 100; activation, % at 2 µM; 0.81% of 130,000 active; AID 1296, 2008;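 active = activation at 2 µM above a set limit, confirmed on inspection of the cell images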;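 also: share of cells whose green reporter signal exceeds an intensity cutoff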
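Material: Human fetal islet-derived TRM-6 cells with tamoxifen-inducible insulin promoter–eGFP reporter | Medium: Low-glucose (5.5 mM) medium with tamoxifen | Probe or stimulus: Tamoxifen inducer, 0.75 µM, in seeding medium | Schedule: Tamoxifen pre-incubation 15 h overnight, then compound exposure 48 h at 37 °C | Detection: High-content imaging of fixed cells with Hoechst nuclear stain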
An asterisk follows results filed as active. The sample as a whole holds a higher share of hits than the screen did.

SMILES	INS promoter act
C=CCn1c(CNC(=O)c2ccccc2C)nnc1SCC(=O)NC1CCCC1	304.7
CCc1noc(C)c1C(=O)Nc1nc(-c2ccc(Cl)cc2Cl)cs1	-7.4
CCOC(=O)C(C(=O)N1CCOCC1)C1CCCCC1 (stereo not drawn)	286.4
O=C(COc1ccc(Cl)cc1)N1CCN(C(=O)c2cccs2)CC1	-7.1
CCC(C)(C)NC(=O)CN(Cc1cccs1)C(=O)CCC(=O)Nc1nccs1	6.7
Cc1ccc(NC2SC(=O)N(CC(=O)O)C2=O)cc1 (stereo not drawn)	-3.1
O=C(NCCc1ccccc1)c1cc(=O)c2ccccc2o1	-5.9
NC(=O)c1noc(C(=O)N(CC(=O)NC2CCCC2)Cc2ccc3c(c2)OCO3)c1N	456.3*
CC1(C)NC(=O)N(CC(O)COc2ccccc2-c2ccccc2)C1=O (stereo not drawn)	-6.7
O=C(COC(=O)/C=C/c1ccc(Br)o1)NCCCN1CCCC1=O	9.1
O=[N+]([O-])c1ccc(-c2ccc(/C=N/Nc3nc(N4CCCCC4)nc(N4CCCCC4)n3)o2)cc1	614.3*
CC1CC(C)CN(C(=O)Cn2c(SCC(=O)N3CCc4ccccc4C3)nc3ccccc32)C1 (stereo not drawn)	106.7
COC(=O)N1CC(=O)N(OC)C1c1ccc(Cl)cc1Cl (stereo not drawn)	0.0
COc1cc(C(=O)Nc2ccc3c(c2)OCCO3)ccc1OC(F)F	-3.2
Cc1cc(C)c(OCC(=O)Nc2nnn(C)n2)c(Br)c1	76.6*
O=C(CN1C(=O)C2CC=CCC2C1=O)NC1CCCc2ccccc21 (stereo not drawn)	83.1*
CC(=O)c1cn(CC(=O)NCc2ccc3c(c2)OCO3)c2ccccc12	2.9
O=C(N/N=C/c1c[nH]c2ccccc12)c1[nH]c2ccc(Br)cc2c1-c1ccccc1	233.3
CS(=O)(=O)N(CC(N)=O)c1ccc(F)c(Cl)c1	277.3
Cc1ccnc(SCC(=O)c2ccc(Br)cc2)c1C#N	-61.1
Cc1cc(NC(=O)CCC(=O)N(c2ccccc2)C(C(=O)NC2CCCCC2)c2cccs2)no1 (stereo not drawn)	323.3
Cc1ccc(N2CCN(c3ccc(NC(=O)CCC(=O)O)cc3)CC2)cc1	-73.3
CNC(=O)CN(c1cc(OCCOC)c(Cl)cc1Cl)S(=O)(=O)c1ccc(OC)cc1	135.7
S=C(NCCc1ccccc1)NC1CC2CCC(C1)N2Cc1ccccc1 (stereo not drawn)	0.0
CN(C)c1ccc(/C=C/C=C2/SC(=S)N(c3ccccc3)C2=O)cc1	295.8*
SMILES	INS promoter act
O=C(C1CCN(C2CC(=O)N(c3cccc(Cl)c3)C2=O)CC1)N1CCCC1 (stereo not drawn)	6.9
Cn1nnnc1SCC(=O)N1c2ccccc2Sc2ccccc21	-9.1
O=C(COC(=O)C1CC2C=CC1C2)Nc1ccccc1F (stereo not drawn)	-5.9
CCOc1ccc(OCCN2C(=O)NC(Cc3c[nH]c4ccccc34)C2=O)cc1 (stereo not drawn)	533.3*
Cc1cccc(-c2nc(CS(=O)CC(=O)NCC3CCCO3)c(C)o2)c1 (stereo not drawn)	0.0
Cc1sc(N)c(C(=O)c2ccccc2)c1C	0.0
Nn1cnnc1SCC(=O)Nc1ccc2c(c1)OCO2	9.1
CS(=O)(=O)N1CCC(C(=O)N2CCN(c3ccccc3F)CC2)CC1	-5.9
O=S(=O)(c1ccc(OCC(O)CN2CCN(c3ccccc3)CC2)cc1)N1CCOCC1 (stereo not drawn)	111.1
Cc1[nH]c2ccccc2c1[C@H]1[C@@H](CC#N)C1(C)C	-5.1
S=C(NCc1ccco1)N1CCC(c2nc3ccccc3o2)CC1	7.1
Nc1nncn1C(=O)c1c(Cl)cccc1Cl	443.8*
CCOC(=O)c1cc(NC(=O)Nc2ccccn2)c(C)nc1C	5.9
CCCn1cc(NC(=O)c2cc3n(n2)C(C(F)(F)F)CC(c2ccccc2)N3)cn1 (stereo not drawn)	431.3*
CCOC(=O)N1CCC(=NNC(=O)c2cc3ccccc3cc2O)CC1	7.7
CCCCn1c(N)c(N(CC)C(=O)c2cccc(OC)c2)c(=O)[nH]c1=O	-8.3
CC1CCN(C(=O)Cn2c(SCC(=O)Nc3nccs3)nc3ccccc32)CC1	154.5*
COc1ccccc1NC(=O)CSc1nnc(-c2ccco2)n1Cc1ccco1	7.7
O=S(=O)(NC1CCCC1)c1cccc(S(=O)(=O)N2CCC(n3nnc4ccccc43)CC2)c1	157.1*
COc1ccc(-c2[nH]ncc2CN2CCC(N3CCSCC3)CC2)c(F)c1	8.7
O=c1c2ccsc2ncn1Cc1ccccc1F	9.7
O=S(=O)(Cc1cccc(C(F)(F)F)c1)c1ncn[nH]1	-5.9
COc1ccc(-c2cc(CNS(=O)(=O)c3ccccc3)on2)cc1	-9.1
Cc1ccc(NC2Sc3ccccc3NC2=O)cc1 (stereo not drawn)	-9.1
CCOc1ccc(C2CC(=O)n3nc(C45CC6CC(CC(C6)C4)C5)nc3S2)cc1OC (stereo not drawn)	-7.4
SMILES	INS promoter act
Cc1cc(NC(=O)c2cc3n(n2)C(C(F)(F)F)CC(c2ccco2)N3)n(-c2ccccc2)n1 (stereo not drawn)	229.7
CC1=C(C)CC2(SC1)C(=O)N(c1ccccc1)N=C2N (stereo not drawn)	-7.1
O=C(Nc1ccccc1C(=O)N1CCCC1)C1COc2ccccc2O1 (stereo not drawn)	-8.3
COc1ccc(C2Nc3ccccc3C(=O)N2Cc2ccco2)cc1COc1ccc(NC(C)=O)cc1 (stereo not drawn)	9.1
CC(NC(=S)Nc1ccc(S(=O)(=O)N2CCOCC2)cc1)C1CC2CCC1C2 (stereo not drawn)	0.0
O=C(N/N=C/C=C/c1ccccc1)c1ccc(Br)cc1	9.7
O=C1c2ccccc2C(=O)N1CC(O)CN1CCOCC1 (stereo not drawn)	533.3*
Cc1[nH]nc2c1C(c1cc(Br)cs1)C(C#N)=C(N)O2 (stereo not drawn)	0.0
O=C(Cn1c(=O)sc2ccccc21)Nc1ccc(O)cc1	-7.1
CN(C)CCCN(C(=O)c1ccco1)c1nc2ccc(Cl)cc2s1	0.0
O=C(Nc1c(C(=O)NCc2ccco2)cnn1-c1ccccc1)c1cccc(F)c1	287.0*
COC(=O)C(NC(=O)CNS(=O)(=O)c1ccc(Br)cc1)c1ccccc1 (stereo not drawn)	275.0*
CCOC(=O)c1nnsc1Nc1ccc(C)c(C)c1	-6.7
Cc1ncc([N+](=O)[O-])n1CCOC(=O)Nc1ccc(Cl)c(Cl)c1	0.0
COc1ccc(S(=O)(=O)Nc2ccccc2C)cc1	4.2
O=C(COC(=O)CCc1nc2ccccc2c(=O)[nH]1)NC(=O)NC1CCCC1	-6.9
O=[N+]([O-])c1ccc(-c2ccc(/C=N/Nc3nc(NCc4ccccc4)nc(N4CCOCC4)n3)o2)cc1	200.0*
Cc1ccc(CN2CCN(/N=C/c3ccc(C)s3)CC2)c(C)c1	3.3
CCN(CC)CCn1c(N)cc(=O)[nH]c1=O	0.0
COc1ccc(C(=O)N/C(=C/c2ccco2)C(=O)NC2CCS(=O)(=O)C2)cc1 (stereo not drawn)	-7.1
CC(C)OC(=O)CN1C(=O)S/C(=C/c2ccc(N3CCCCC3)o2)C1=O	170.3*
Nc1nc2ccccc2n1C(=O)c1cccs1	0.0
COCC(=O)OCC(=O)Nc1cc([N+](=O)[O-])ccc1Cl	733.3*
CN(C)c1ccc(NC(=O)COC(=O)CCC(=O)c2ccc(F)cc2)cc1	-2.9
O=C1CCC(C(=O)N2CCC(CO)(Cc3ccc(Cl)cc3)CC2)=NN1	-7.7
Cc1cccc(NC(=O)NCCc2c[nH]c3ccccc23)c1	2.6

Compound activity as filed in PubChem.
